Assay outcomes deposited in PubChem by The Scripps Research Institute Molecular Screening Center.
An excerpt weighted towards active compounds, which were near 4.6% of everything screened.
OX1R antag-1: blocks the human orexin 1 receptor. 0.43% of 330,000 active. inhibition, % at 5 µM. O43613. CHO/OX1R cells, Fluo-8 calcium fluorescence, orexin A;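 active = inhibition above its plate's threshold, mean inhibition of all tested compounds on the plate plus 3 SD, cut at about 37% in these data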
Target sequence (O43613 whole entry, looked up): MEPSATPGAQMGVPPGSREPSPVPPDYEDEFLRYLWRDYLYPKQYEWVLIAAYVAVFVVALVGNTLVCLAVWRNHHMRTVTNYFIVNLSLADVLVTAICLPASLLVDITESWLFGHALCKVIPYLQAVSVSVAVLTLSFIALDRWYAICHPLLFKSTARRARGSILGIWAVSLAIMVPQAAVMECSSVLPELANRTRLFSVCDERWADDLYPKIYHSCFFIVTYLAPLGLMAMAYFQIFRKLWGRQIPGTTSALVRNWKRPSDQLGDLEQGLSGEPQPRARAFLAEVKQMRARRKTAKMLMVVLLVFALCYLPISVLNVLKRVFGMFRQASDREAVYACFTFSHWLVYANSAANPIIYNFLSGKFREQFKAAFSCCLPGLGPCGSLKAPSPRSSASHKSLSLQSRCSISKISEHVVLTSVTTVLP
TAAR1 antagonist: antagonists of human TAAR1 | CHO RD-HGA16 TAAR1, Fluo-8 calcium fluorescence, antagonist | 1.5% of 360,000 active | inhibition, % at 3 µM;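 active = inhibition above a per-plate cutoff, the mean inhibition of test compounds on that plate plus 3 SD, cut at about 49% in these data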
Target sequence (Q96RJ0 whole entry, looked up): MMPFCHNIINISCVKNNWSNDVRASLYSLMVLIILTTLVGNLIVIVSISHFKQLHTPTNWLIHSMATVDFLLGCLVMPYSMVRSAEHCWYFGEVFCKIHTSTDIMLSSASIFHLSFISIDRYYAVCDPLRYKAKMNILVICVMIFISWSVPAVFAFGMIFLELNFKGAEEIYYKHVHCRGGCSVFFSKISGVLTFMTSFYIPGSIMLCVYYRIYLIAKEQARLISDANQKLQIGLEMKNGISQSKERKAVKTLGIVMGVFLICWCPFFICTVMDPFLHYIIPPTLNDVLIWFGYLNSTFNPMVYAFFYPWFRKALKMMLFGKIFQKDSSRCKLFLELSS
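System: CHO RD-HGA16 cells bearing hTAAR1. Reagent: EC80 β-phenethylamine stimulus. Schedule: seeding 17-24 h prior, 75-min 37 °C, 30-min RT dye loading. Signal: Fluo-8 intracellular calcium dye fluorescence, real-time kinetic reads. Read-out: % inhibition from peak post-agonist over basal fluorescence ratio. Benchmarks: vehicle wells and EC80 agonist wells. Replicates: n of 1.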
GPR7 antag: blocks human GPR7 receptor signaling. 1.1% of 290,000 active. inhibition, % at 4.4 µM. GPR7-expressing cells, fluorescence antagonist assay. P48145. AID 1861; in the data active = inhibition above about 16%, passing the limit was not always enough;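 note: cells stimulated with the agonist NPW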
CHO parental Ca: counter-screen: ATP calcium response change in parental CHO cells | parental CHO-K1, ATP-induced calcium, Fluo-8 fluorescence | inhibition, % at 5.6 µM | 0.63% of 330,000 active | AID 463079;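 active = inhibition above that plate's mean sample inhibition plus 3 SD, cut at about 26% in these data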
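Test system: parental CHO cells; detection: calcium-sensitive Fluo-8 fluorescence; evaluation: percent inhibition of calcium signal; also added: ATP as calcium-mobilizing challenge; repeats: one well per compound; control set: ATP-challenged DMSO wells low, unchallenged DMSO wells high; compound: single nominal dose of 5.6 µM per compound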
TAAR1 agonist: human TAAR1 agonism; Q96RJ0; CHO RD-HGA16 TAAR1, Fluo-8 calcium fluorescence; vehicle wells 0%, saturating PEA agonist 100%; activation, % at 3 µM; 0.99% of 360,000 active; AID 624467;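 active = activation above the mean activation of all test compounds in the run plus 3 SD, cut at about 38% in these data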
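test system = CHO RD-HGA16 cells carrying human TAAR1 plus Gα16 | schedule = 17-24 h seeding, 75 min 37 °C dye, 30 min RT | compound dosing = 3 µM single concentration | control set = DMSO and PEA EC100 | replicates = n 1 | signal = Fluo-8 fluorescence, 5 s baseline then 140 s kinetic read | measure = percent activation vs PEA EC100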
OX1R antag-2: OX1R (human) antagonism; inhibition, % at 6.6 µM; 1.8% of 330,000 active; O43613; AID 485270; OX1R-expressing cells, FRET antagonist read-out; in the data active = inhibition mostly above about 38%, no sharp cut-off; inactive = mostly below about 40%
OX1R HTRF confirm: OX1R (human) antagonism, HTRF confirmed; OX1R-expressing cells, HTRF antagonist assay; AID 492964; inhibition, % at 6.6 µM; shares compounds with OX1R antag-2; 49% of 1,800 active; in the data active = inhibition above about 55%;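 note: CHO cells expressing OX1R stimulated with orexin A at about EC80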
CHO-K1 HTRF: counter-screen for OX1R antagonists: effect in parental CHO-K1 cells. shares compounds with OX1R antag-2. HTRF counterscreen. inhibition, % at 6.6 µM. 48% of 1,800 active; in the data active = inhibition above about 17%
Large screens that a line does not name were inactive (follow-up assays come after a bar, where shown).

COCCCNC(=O)C[C@@H]1C[C@@]2(C(=O)OC)CC(C)(C)CC=C2N(Cc2ccc3c(c2)OCO3)C1=O	none (no result: OX1R antag-1, GPR7 antag, CHO parental Ca, OX1R antag-2)
CN(C)S(=O)(=O)c1ccc(NC(=O)/C=C/c2ccccc2Cl)cc1	none
COC(=O)CC1N(S(=O)(=O)c2ccc(C)cc2)c2ccccc2C1(C(=O)OC)C(=O)OC (stereo not drawn)	none (no result: OX1R antag-1, GPR7 antag, CHO parental Ca, OX1R antag-2)
CC(=O)Nc1cccc(NC(=O)C2CCCO2)c1 (stereo not drawn)	none (no result: OX1R antag-1, GPR7 antag, CHO parental Ca, OX1R antag-2)
O=C1C(NS(=O)(=O)c2cccs2)=C(N2CCOCC2)C(=O)c2ccccc21	OX1R antag-2 86 | OX1R HTRF confirm 95 | CHO-K1 HTRF 63
O=C(C(=O)N1CCC(CNS(=O)(=O)c2ccc(F)c(F)c2)CC1)c1cc2ccccc2o1	none (no result: OX1R antag-1, GPR7 antag, CHO parental Ca, OX1R antag-2)
O=[N+]([O-])c1ccc(-[n+]2ccc3ccccc3c2)c([N+](=O)[O-])c1	OX1R antag-2 78 (no result: GPR7 antag) | OX1R HTRF confirm inactive | CHO-K1 HTRF 60
CCn1c(/C=C/c2cc[n+](C)cc2)nc2ccccc21	OX1R antag-2 78 | OX1R HTRF confirm inactive | CHO-K1 HTRF 59
CC(C)(C)c1ccc(S(=O)(=O)O/N=C2/CCCCC2c2ccc([N+](=O)[O-])cc2[N+](=O)[O-])cc1 (stereo not drawn)	OX1R antag-2 115 | OX1R HTRF confirm inactive | CHO-K1 HTRF 47
NC(=O)c1ccc(SCC(=O)NC2CCCCC2)c([N+](=O)[O-])c1	OX1R antag-2 77 | OX1R HTRF confirm inactive | CHO-K1 HTRF 35
Cc1nc2c(ccc3nc(NC(=O)Cc4ccccc4)sc32)s1	OX1R antag-2 76.9 | OX1R HTRF confirm 89.0 | CHO-K1 HTRF inactive
CCCC(c1nnnn1Cc1ccc(OC)cc1)N1CCN(C(=O)c2ccco2)CC1 (stereo not drawn)	none
O=C(CN1C2=NCCCN2c2ccccc21)c1ccc([N+](=O)[O-])cc1	OX1R antag-2 87 | OX1R HTRF confirm 58 | CHO-K1 HTRF 62
COCCCNC(=O)CN(c1cc(Cl)ccc1OC)S(=O)(=O)c1ccc(C)c([N+](=O)[O-])c1	OX1R antag-2 78.9 | OX1R HTRF confirm 59.4 | CHO-K1 HTRF inactive
CCn1c2ccccc2c2cc(NC(=O)c3cc(C)on3)ccc21	OX1R antag-2 87.9 | OX1R HTRF confirm 64.1 | CHO-K1 HTRF inactive
COc1ccc(S(=O)(=O)Nc2cccc3c2O[C@H](CN(C)C(=O)Nc2ccccc2)[C@@H](C)CN([C@H](C)CO)C3=O)cc1	none (no result: GPR7 antag)
CNS(=O)(=O)c1cc2c3c(cccc3c1)C(=O)NC2=O	OX1R antag-2 130 | OX1R HTRF confirm inactive | CHO-K1 HTRF 78
CC(C)(C)n1nc2c(c1NC(=O)c1ccccc1)CS(=O)(=O)C2	none
Cc1c(C(=O)O)sc2nc(-c3cccs3)cc(C(F)(F)F)c12	OX1R antag-2 78.4 | OX1R HTRF confirm inactive | CHO-K1 HTRF 30.1
Cc1nc(NC(=O)c2ccccc2)sc1-c1csc(N)n1	OX1R antag-2 96 | OX1R HTRF confirm 92 | CHO-K1 HTRF inactive
O=[N+]([O-])c1cc(Cl)ccc1N1CCCC1	none
CCn1c(SCC(=O)Nc2cccc(OC)c2)nc2ccccc2c1=O	none (no result: OX1R antag-1, CHO parental Ca, OX1R antag-2)
COc1cc(OC)c2cc(C(=O)N/N=C/c3cccc(OC)c3O)[nH]c2c1	OX1R antag-2 77 | OX1R HTRF confirm 72 | CHO-K1 HTRF inactive
O=C1C(Cl)=C(N2CCC(C(=O)O)CC2)C(=O)c2ccccc21	OX1R antag-2 101 (no result: TAAR1 antagonist, TAAR1 agonist) | OX1R HTRF confirm inactive | CHO-K1 HTRF 64
O=C(c1cccc(S(=O)(=O)N2CCCCC2)c1)N(CCc1ccccc1)Cc1ccccc1	none (no result: GPR7 antag)
Cc1[nH]c2ccccc2c1CC(=O)Nc1ccc(N(C)c2cccnc2)c(-c2ccc(F)c(F)c2)c1	none (no result: OX1R antag-1, GPR7 antag, CHO parental Ca, OX1R antag-2)
O=C1C(=O)c2ccccc2C([O-])=C1[n+]1ccccc1	OX1R antag-2 171 | OX1R HTRF confirm 60 | CHO-K1 HTRF 108
CCOC(=O)N1CCC(NC(=O)C(NS(=O)(=O)c2cccc3nsnc23)c2ccccc2)CC1 (stereo not drawn)	OX1R antag-2 91 | OX1R HTRF confirm inactive | CHO-K1 HTRF inactive
Cc1nc2[nH]onc2c2nccc(=O)c12	OX1R antag-2 121 | OX1R HTRF confirm inactive | CHO-K1 HTRF 38
CN(C(=O)COC(=O)/C=C/c1cccc([N+](=O)[O-])c1)C1CCS(=O)(=O)C1 (stereo not drawn)	OX1R antag-2 90 | OX1R HTRF confirm inactive | CHO-K1 HTRF 43
C[C@@H]1COc2cccc(N3CCCC3)c2S(=O)(=O)N1	none (no result: OX1R antag-1, GPR7 antag, CHO parental Ca, OX1R antag-2)
O=C(O)c1cccc2c1C(=O)c1ccccc1C2=O	OX1R antag-2 85 | OX1R HTRF confirm 64 | CHO-K1 HTRF 110
CCc1nc2ccc(C(=O)NCCCN3CCCC3=O)cn2c1N(C)C(=O)c1cccc(OC)c1	none (no result: OX1R antag-1, GPR7 antag, CHO parental Ca, OX1R antag-2)
CC(C)(C)c1ccc(-c2nnc(SC3CCOC3=O)n2Cc2ccccc2)cc1 (stereo not drawn)	OX1R antag-2 84 | OX1R HTRF confirm inactive | CHO-K1 HTRF inactive
COC(=O)C1(C(=O)OC)C[C@H](c2cccs2)N(Cc2ccccc2OC)[C@@H]1c1ccc(F)cc1	none (no result: OX1R antag-1, GPR7 antag, CHO parental Ca, OX1R antag-2)
OC(c1ccc(Cl)c(F)c1)c1ncc(-c2ccccc2F)[nH]1 (stereo not drawn)	none (no result: OX1R antag-1, GPR7 antag, CHO parental Ca, OX1R antag-2)
COc1ccccc1-c1noc2c1C(=O)N(Cc1cn(Cc3ccccc3)nn1)CC2	none (no result: OX1R antag-1, GPR7 antag, CHO parental Ca, OX1R antag-2)
C=CCn1c(SCC(=O)Nc2ccc3c(c2)OCO3)nnc1-c1ccccc1	none
C=CCNc1nnc(Sc2ncccc2[N+](=O)[O-])s1	OX1R antag-2 91 | OX1R HTRF confirm inactive | CHO-K1 HTRF 33
CCOC(=O)N(C)[C@H]1C[C@H]2c3[nH]c4ccccc4c3CCN2C(=O)[C@H]1[C@H](C)O	none (no result: OX1R antag-1, GPR7 antag, CHO parental Ca, OX1R antag-2)
Cc1c(NC(=O)CN2C(=O)c3ccccc3C2=O)c(=O)n(-c2ccccc2)n1C	none
COc1ccc(N2CCN(S(=O)(=O)c3cc(-c4cc(C)no4)ccc3C(C)C)CC2)cc1	none
O=C(NCCO)c1ccc2nc(-c3ccco3)c(-c3ccco3)nc2c1	OX1R antag-2 109 | OX1R HTRF confirm inactive | CHO-K1 HTRF 58
Cc1ccc(S(=O)(=O)NCCOc2nc(N(C)C)nc(N(C)C)n2)cc1	OX1R antag-2 90.3 | OX1R HTRF confirm 64.1 | CHO-K1 HTRF inactive
CCN1C(=O)/C(=C2/C=Cc3cc(C)ccc3N2CC)N(C)C1=S	OX1R antag-2 134.2 | OX1R HTRF confirm inactive | CHO-K1 HTRF 78.8
COc1ccc(CCNC(=O)c2cc3c(=O)n4cccc(C)c4nc3n(CCCN3CCOCC3)c2=N)cc1	none
Cc1nn(Cc2ccc(F)cc2)c(C)c1NC(=O)c1cnn2c1NC(c1cccs1)CC2C(F)(F)F (stereo not drawn)	none
N#CC(C#N)=Cc1c[nH]c(=O)c(C#N)c1Nc1ccccc1	OX1R antag-2 88 (no result: GPR7 antag) | OX1R HTRF confirm inactive | CHO-K1 HTRF 62
